Reference: ChEMBL document CHEMBL1135495, “New p-methylsulfonamido phenylethylamine analogues as class III antiarrhythmic agents: design, synthesis, biological assay, and 3D-QSAR analysis” (2002)

Species on record: Cavia porcellus
Test: Percent change of force of constriction measured in guinea pig at 10e-5 M concentration; Nf means No effect.
Type: functional
Method in brief: (§1)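 Left atria under 10 mN preload, driven at 1 s⁻¹ by square-wave pulses at twice-threshold voltage. Isometric contractions were recorded via a strain gauge after a 1 h Tyrode's equilibration. Cumulative drug additions were made every 15 min, with final concentrations rising geometrically. The inotropic effect was determined 10 min after each addition.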
For CN(CCc1ccc(N(S(C)(=O)=O)S(C)(=O)=O)cc1)C1CCCCC1, the N was “No effect”.

Species on record: Cavia porcellus
Test: Percent change in heart rate measured in guinea pig at 10e-5 M concentration
Type: functional
Method in brief: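 Spontaneously beating right atria, with contractions recorded in parallel to give beating rate. Tissue equilibrated 1 h in Tyrode's, washed every 15 min. Drug was added to the bath cumulatively at 15 min intervals in geometrically increasing final concentrations. The chronotropic effect was read 10 min after each addition.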
COc1ccccc1CN(C)CCc1ccc(NS(C)(=O)=O)cc1 was tested, and the “Delta HR” value was -26.7%.
For CN(CCc1ccc(NS(C)(=O)=O)cc1)Cc1ccc2c(c1)OCO2, the “Delta HR” value was -15.3%.
In the case of COc1ccc(CN(CCc2ccc(N(S(C)(=O)=O)S(C)(=O)=O)cc2)Cc2ccccc2)cc1, the “Delta HR” value is reported as -27.3%.
With C=CCN(CCOc1cccc2ccccc12)CCc1ccc(NS(C)(=O)=O)cc1 the “Delta HR” value was -15.2%.
With CS(=O)(=O)Nc1ccc(CCN(CCOc2cccc3ccccc23)C(=O)c2ccccc2)cc1 the “Delta HR” value was -20%.
In the case of CS(=O)(=O)Nc1ccc(CCNCCOc2ccc(NS(C)(=O)=O)cc2)cc1 [N-DESMETHYLDOFETILIDE], the “Delta HR” value is reported as -23.8%.
In the case of C=CCN(CCOc1cccc2ccccc12)CCc1ccc(N(S(C)(=O)=O)S(C)(=O)=O)cc1, the “Delta HR” value is reported as -8.33%.
For CS(=O)(=O)N(c1ccc(CCN(Cc2ccccc2)Cc2ccccc2)cc1)S(C)(=O)=O, the “Delta HR” value was -16%.
CS(=O)(=O)Nc1ccc(CCN(CCOc2cccc3ccccc23)Cc2ccccc2)cc1 was tested, and the “Delta HR” value was -31.8%.
CS(=O)(=O)Nc1ccc(CCN(CCOc2ccc(NS(C)(=O)=O)cc2)C(=O)c2ccccc2)cc1 was tested, and the “Delta HR” value was -28.4%.
With CN(CCc1ccc(N(S(C)(=O)=O)S(C)(=O)=O)cc1)C1CCCCC1 the “Delta HR” value was -8.36%.
In the case of COc1ccc(CN(C)CCc2ccc(N(S(C)(=O)=O)S(C)(=O)=O)cc2)cc1, the “Delta HR” value is reported as -19.2%.
COc1ccccc1CN(CCc1ccc(NS(C)(=O)=O)cc1)Cc1ccccc1 was tested, and the “Delta HR” value was -28.2%.
With CS(=O)(=O)Nc1ccc(CCN(CCOc2ccc(NS(C)(=O)=O)cc2)CCOc2ccc(NS(C)(=O)=O)cc2)cc1 the “Delta HR” value was -26.7%.
For COc1ccc(CN(CCc2ccc(NS(C)(=O)=O)cc2)C(=O)c2ccccc2)cc1, the “Delta HR” value was -3.7%.
For CC(=O)N(CCOc1cccc2ccccc12)CCc1ccc(NS(C)(=O)=O)cc1, the “Delta HR” value was -46.2%.
For CN(CCc1ccc(NS(C)(=O)=O)cc1)Cc1ccccc1, the “Delta HR” value was -20%.
In the case of CS(=O)(=O)Nc1ccc(CCN(CCOc2ccc(NS(C)(=O)=O)cc2)Cc2ccccc2)cc1, the “Delta HR” value is reported as -32%.

Species on record: Cavia porcellus
Test: Percent change of force of constriction measured in guinea pig at 10e-5 M concentration; N means No effect.
Type: functional
Method in brief: as §1
In the case of CS(=O)(=O)N(c1ccc(CCN(Cc2ccccc2)Cc2ccccc2)cc1)S(C)(=O)=O, the N is reported as “No effect”.

Species on record: Cavia porcellus
Test: Effective concentration for delaying effective refractory period (ERP) 10 ms in guinea pig
Type: functional
Method in brief: (§2)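 Isolated atria, left atria preloaded 10 mN and paced at 1 s⁻¹ with square-wave pulses at twice-threshold voltage. ERP was measured by paired electrical stimulation after a 1 h Tyrode's equilibration with washouts every 15 min. Drug was added cumulatively at 15 min intervals, with final concentrations rising geometrically. ERP was read 10 min after each addition.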
For COc1ccccc1CN(C)CCc1ccc(NS(C)(=O)=O)cc1, the C was 0.155 µM.
CN(CCc1ccc(NS(C)(=O)=O)cc1)Cc1ccc2c(c1)OCO2 showed a C of 0.89 µM.
COc1ccc(CN(CCc2ccc(N(S(C)(=O)=O)S(C)(=O)=O)cc2)Cc2ccccc2)cc1 was tested, and the C was 0.79 µM.
C=CCN(CCOc1cccc2ccccc12)CCc1ccc(NS(C)(=O)=O)cc1 showed a C of 0.315 µM.
CS(=O)(=O)Nc1ccc(CCN(CCOc2cccc3ccccc23)C(=O)c2ccccc2)cc1 showed a C of 8.67 µM.
In the case of CS(=O)(=O)Nc1ccc(CCNCCOc2ccc(NS(C)(=O)=O)cc2)cc1 [N-DESMETHYLDOFETILIDE], the C is reported as 0.023 µM.
Molecule CS(=O)(=O)N(c1ccc(CCN(Cc2ccccc2)Cc2ccccc2)cc1)S(C)(=O)=O has a C of 0.653 µM.
With CS(=O)(=O)Nc1ccc(CCN(CCOc2ccc(NS(C)(=O)=O)cc2)C(=O)c2ccccc2)cc1 the C was 0.039 µM.
CN(CCc1ccc(N(S(C)(=O)=O)S(C)(=O)=O)cc1)C1CCCCC1 showed a C of 4.39 µM.
COc1ccc(CN(C)CCc2ccc(N(S(C)(=O)=O)S(C)(=O)=O)cc2)cc1 showed a C of 1.17 µM.
Molecule COc1ccccc1CN(CCc1ccc(NS(C)(=O)=O)cc1)Cc1ccccc1 has a C of 0.141 µM.
Work on CS(=O)(=O)Nc1ccc(CCN(CCOc2ccc(NS(C)(=O)=O)cc2)CCOc2ccc(NS(C)(=O)=O)cc2)cc1 yielded a C of 0.383 µM.
In the case of COc1ccc(CN(CCc2ccc(NS(C)(=O)=O)cc2)C(=O)c2ccccc2)cc1, the C is reported as 6.18 µM.
With CC(=O)N(CCOc1cccc2ccccc12)CCc1ccc(NS(C)(=O)=O)cc1 the C was 0.05 µM.
With CN(CCc1ccc(NS(C)(=O)=O)cc1)Cc1ccccc1 the C was 0.372 µM.
CS(=O)(=O)Nc1ccc(CCN(CCOc2ccc(NS(C)(=O)=O)cc2)Cc2ccccc2)cc1 was tested, and the C was 0.016 µM.

Species on record: Cavia porcellus
Test: Percent change for delaying effective refractory period (ERP) in guinea pig at 10e-5 M concentration
Type: functional
Method in brief: as §2
COc1ccccc1CN(C)CCc1ccc(NS(C)(=O)=O)cc1 was tested, and the “Delta ERP” value was 15.6%.
For CN(CCc1ccc(NS(C)(=O)=O)cc1)Cc1ccc2c(c1)OCO2, the “Delta ERP” value was 6.16%.
COc1ccc(CN(CCc2ccc(N(S(C)(=O)=O)S(C)(=O)=O)cc2)Cc2ccccc2)cc1 was tested, and the “Delta ERP” value was 9.09%.
For C=CCN(CCOc1cccc2ccccc12)CCc1ccc(NS(C)(=O)=O)cc1, the “Delta ERP” value was 9.77%.
In the case of CS(=O)(=O)Nc1ccc(CCN(CCOc2cccc3ccccc23)C(=O)c2ccccc2)cc1, the “Delta ERP” value is reported as 5.33%.
With CS(=O)(=O)Nc1ccc(CCNCCOc2ccc(NS(C)(=O)=O)cc2)cc1 [N-DESMETHYLDOFETILIDE] the “Delta ERP” value was 9.39%.
For CS(=O)(=O)N(c1ccc(CCN(Cc2ccccc2)Cc2ccccc2)cc1)S(C)(=O)=O, the “Delta ERP” value was 9.56%.
In the case of CS(=O)(=O)Nc1ccc(CCN(CCOc2ccc(NS(C)(=O)=O)cc2)C(=O)c2ccccc2)cc1, the “Delta ERP” value is reported as 19%.
CN(CCc1ccc(N(S(C)(=O)=O)S(C)(=O)=O)cc1)C1CCCCC1 was tested, and the “Delta ERP” value was 6.24%.
For COc1ccc(CN(C)CCc2ccc(N(S(C)(=O)=O)S(C)(=O)=O)cc2)cc1, the “Delta ERP” value was 8.7%.
For COc1ccccc1CN(CCc1ccc(NS(C)(=O)=O)cc1)Cc1ccccc1, the “Delta ERP” value was 10.9%.
In the case of CS(=O)(=O)Nc1ccc(CCN(CCOc2ccc(NS(C)(=O)=O)cc2)CCOc2ccc(NS(C)(=O)=O)cc2)cc1, the “Delta ERP” value is reported as 13.5%.
For COc1ccc(CN(CCc2ccc(NS(C)(=O)=O)cc2)C(=O)c2ccccc2)cc1, the “Delta ERP” value was 6.33%.
CC(=O)N(CCOc1cccc2ccccc12)CCc1ccc(NS(C)(=O)=O)cc1 was tested, and the “Delta ERP” value was 58.4%.
For CN(CCc1ccc(NS(C)(=O)=O)cc1)Cc1ccccc1, the “Delta ERP” value was 12.2%.
CS(=O)(=O)Nc1ccc(CCN(CCOc2ccc(NS(C)(=O)=O)cc2)Cc2ccccc2)cc1 was tested, and the “Delta ERP” value was 17.5%.

Species on record: Cavia porcellus
Test: Effective concentration for delaying effective refractory period (ERP) 10 ms in guinea pig; N means No effect at 10E-5 M
Type: functional
Method in brief: as §2
In the case of C=CCN(CCOc1cccc2ccccc12)CCc1ccc(N(S(C)(=O)=O)S(C)(=O)=O)cc1, the N is reported as “No effect”.
In the case of CS(=O)(=O)Nc1ccc(CCN(CCOc2cccc3ccccc23)Cc2ccccc2)cc1, the N is reported as “No effect”.

Species on record: Cavia porcellus
Test: Percent change of force of constriction measured in guinea pig at 10e-5 M concentration
Type: functional
Method in brief: as §1
In the case of COc1ccccc1CN(C)CCc1ccc(NS(C)(=O)=O)cc1, the “Delta FC” value is reported as 38.3%.
CN(CCc1ccc(NS(C)(=O)=O)cc1)Cc1ccc2c(c1)OCO2 was tested, and the “Delta FC” value was 17.2%.
COc1ccc(CN(CCc2ccc(N(S(C)(=O)=O)S(C)(=O)=O)cc2)Cc2ccccc2)cc1 was tested, and the “Delta FC” value was -20%.
With C=CCN(CCOc1cccc2ccccc12)CCc1ccc(NS(C)(=O)=O)cc1 the “Delta FC” value was 16.7%.
For CS(=O)(=O)Nc1ccc(CCN(CCOc2cccc3ccccc23)C(=O)c2ccccc2)cc1, the “Delta FC” value was 33.3%.
With CS(=O)(=O)Nc1ccc(CCNCCOc2ccc(NS(C)(=O)=O)cc2)cc1 [N-DESMETHYLDOFETILIDE] the “Delta FC” value was 33.7%.
In the case of C=CCN(CCOc1cccc2ccccc12)CCc1ccc(N(S(C)(=O)=O)S(C)(=O)=O)cc1, the “Delta FC” value is reported as 16.7%.
For CS(=O)(=O)Nc1ccc(CCN(CCOc2cccc3ccccc23)Cc2ccccc2)cc1, the “Delta FC” value was 25%.
With CS(=O)(=O)Nc1ccc(CCN(CCOc2ccc(NS(C)(=O)=O)cc2)C(=O)c2ccccc2)cc1 the “Delta FC” value was 25%.
With COc1ccc(CN(C)CCc2ccc(N(S(C)(=O)=O)S(C)(=O)=O)cc2)cc1 the “Delta FC” value was 25%.
COc1ccccc1CN(CCc1ccc(NS(C)(=O)=O)cc1)Cc1ccccc1 was tested, and the “Delta FC” value was -14.3%.
For CS(=O)(=O)Nc1ccc(CCN(CCOc2ccc(NS(C)(=O)=O)cc2)CCOc2ccc(NS(C)(=O)=O)cc2)cc1, the “Delta FC” value was 20%.
In the case of COc1ccc(CN(CCc2ccc(NS(C)(=O)=O)cc2)C(=O)c2ccccc2)cc1, the “Delta FC” value is reported as 33.3%.
With CC(=O)N(CCOc1cccc2ccccc12)CCc1ccc(NS(C)(=O)=O)cc1 the “Delta FC” value was -37.9%.
For CN(CCc1ccc(NS(C)(=O)=O)cc1)Cc1ccccc1, the “Delta FC” value was 16.7%.
In the case of CS(=O)(=O)Nc1ccc(CCN(CCOc2ccc(NS(C)(=O)=O)cc2)Cc2ccccc2)cc1, the “Delta FC” value is reported as 24.8%.

Species on record: Cavia porcellus
Test: Percent change for delaying effective refractory period (ERP) in guinea pig at 10e-5 M concentration; N means No effect.
Type: functional
Method in brief: as §2
C=CCN(CCOc1cccc2ccccc12)CCc1ccc(N(S(C)(=O)=O)S(C)(=O)=O)cc1 was tested, and the N was “No effect”.
In the case of CS(=O)(=O)Nc1ccc(CCN(CCOc2cccc3ccccc23)Cc2ccccc2)cc1, the N is reported as “No effect”.
